Screening data from PubChem.
PERK inh = block of dimerizer-induced PERK translation repression, primary screen, PERK inhibitor project, CHO PERK-DD cells, SEAP luminescence, HTS | Eukaryotic translation initiation factor 2-alpha kinase 3 (Homo sapiens), Q9NZJ5 | CHO PERK-DD fusion, SEAP luminescence translation reporter | inhibition, % at 5.6 µM | 220,000 compounds, 0.17% hits | AID 1416, 2008;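 active = inhibition above the mean inhibition of all tested compounds plus 3 SD, set separately per screening campaign, cut at about 2.9% in these data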;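 also: PERK kinase domain activated by AP20187 dimerizer at 100 nM; 0% = DMSO with dimerizer and 100% = rapamycin at 8.4 µM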
Runt-SMMHC FRET = inhibitors of RUNX1 Runt–CBFb-SMMHC binding, primary screen, biochemical, FRET, Cerulean-Runt, Venus-CBFb-SMMHC, uHTS; 220,000 compounds, 0.74% hits; Runt-related transcription factor 1 (Homo sapiens) + Core-binding factor subunit beta …; Cerulean-Runt/Venus-CBFb-SMMHC FRET ratio 530/480, 1 h; inhibition, % at 20 µM;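 active = mean inhibition across duplicate retests at 20 µM reaching about 50%, limit read from the data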;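 also: 0% = DMSO wells and 100% = wells with excess untagged CBFb-SMMHC; inhibitors lower the FRET ratio by blocking Runt binding to CBFb-SMMHC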
Runt-CBFb FRET = inhibitors of RUNX1 Runt–CBFb binding, primary screen, biochemical, FRET, Cerulean-Runt, Venus-CBFb, uHTS; Runt-related transcription factor 1 (Homo sapiens) + Core-binding factor subunit beta …; Cerulean-Runt/Venus-CBFb FRET ratio 530/480, 1 h; inhibition, % at 20 µM; 220,000 compounds, 0.46% hits; AID 1496, 2009;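 active = inhibition over about 50% at 20 µM in the single-dose screen, limit read from the data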;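 also: 0% = DMSO wells and 100% = excess unlabeled CBFb competitor control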
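Doses: 20 µM compound in 1% DMSO | Material: Cerulean-labeled Runt domain protein | Amount: Each fluorescent fusion protein 100 nM | Schedule: Two 1 h room-temperature incubations shielded from light | Measured by: FRET fluorescence | Evaluation: Loss of energy transfer signal | Controls: Unlabeled CBFb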
Hck-Nef inh = inhibitors of Nef-activated human Hck kinase, primary screen, biochemical, Z-Lyte FRET, 384-well, Hck-YEEI; inhibition, % at 20 µM; AID 463187, 2010; 220,000 compounds, 0.68% hits; Tyrosine-protein kinase HCK (Homo sapiens), P08631; Recombinant Hck-YEEI plus Nef, Z-Lyte FRET kinase assay;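 active = Hck-Nef kinase inhibition above about 50%, limit read from the data; inactive = inhibition below that limit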;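 also: 0% = DMSO with Hck plus Nef and 100% = Hck alone without Nef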
eIF4E-4G inh = eIF4E–eIF4G protein interaction inhibitors, primary screen, biochemical, uHTS, TR-FRET, eIF4GI fragment; 220,000 compounds, 0.37% hits; inhibition, % at 21.7 µM; TR-FRET eIF4E-eIF4GI(517-606) binding, 2 h;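 active = inhibition above about 30%, limit read from the data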;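 also: 0% = full FRET control wells and 100% = background wells lacking eIF4GI fragment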
RanGTP-Impb inh = inhibitors of RanGTP-importin-beta interaction, primary screen, biochemical, FRET, CFP-Ran, YFP-importin-beta, homogeneous. inhibition, % (no concentration beside the values). 300,000 compounds, 1.1% hits. cell-free CFP-Ran/YFP-importin-beta FRET ratio;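 active = more than half of the replicate wells show a fall in the fluorescence ratio signal beyond about 16%, limit read from the data, passing the limit was not always enough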;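 also: 0% = DMSO wells and 100% = Ran loaded with GDP instead of GTP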
Starred values were filed as active, the others as inactive. Hits are enriched below; roughly 2.2% of the tested compounds scored in any of these assays.

What do the screens show for `FC(F)(F)c1nnc2c(Sc3ccccn3)nc3ccccc3n12`?
PERK inh: 0; Runt-SMMHC FRET: 51*; Runt-CBFb FRET: 16; Hck-Nef inh: 0; eIF4E-4G inh: 6; RanGTP-Impb inh: 8

How did CC(C)C1COS(=O)(=O)NC1CC(=O)SC(C)(C)C (stereo not drawn) do in these assays?
RanGTP-Impb inh: 3

What do the screens show for `COc1ccc(C2C3=C(CC(C)(C)CC3=O)Nc3c2c(=O)n(C)c(=O)n3C)cc1OC` (stereo not drawn)?
PERK inh: 0; Runt-SMMHC FRET: 107*; Runt-CBFb FRET: 63*; Hck-Nef inh: 6; eIF4E-4G inh: -3; RanGTP-Impb inh: 5

How did Cc1ccc(C(=O)NCc2cccs2)cc1S(=O)(=O)N1CCCCC1 do in these assays?
PERK inh: -1; Runt-SMMHC FRET: -4; Runt-CBFb FRET: 0; Hck-Nef inh: 0; eIF4E-4G inh: 2; RanGTP-Impb inh: 2

What do the screens show for `Cc1ncc(CN2CCCC(C(=O)Nc3ccc(-c4ccco4)cc3)C2)cn1` (stereo not drawn)?
RanGTP-Impb inh: 1

Results for Cc1ccc(-n2c(C)cc(/C=N/NC(=O)Cn3c4ccccc4c(=O)c4ccccc43)c2C)cc1 ?
PERK inh: 0; Runt-CBFb FRET: 106*; Hck-Nef inh: 38; eIF4E-4G inh: 1

How did COc1ccc(NC(=S)N(CCCN2CCCC(C)C2)Cc2cccs2)cc1 (stereo not drawn) do in these assays?
PERK inh: 0; Runt-SMMHC FRET: -1; Runt-CBFb FRET: 1; Hck-Nef inh: 28; eIF4E-4G inh: 0; RanGTP-Impb inh: 1

How did NC(=O)C1CCCCc2c1[nH]c1ccc(Cl)cc21 (stereo not drawn) do in these assays?
RanGTP-Impb inh: 2

How did CC12CC3(C)CC(C)(C1)CC(C(=O)NCc1ccccn1)(C2)C3 do in these assays?
PERK inh: 0; Runt-SMMHC FRET: -2; Runt-CBFb FRET: -5; Hck-Nef inh: -1; eIF4E-4G inh: -1; RanGTP-Impb inh: 34*

Results for Cc1cc(C)nc(SCc2nnc(SCC(N)=O)n2Cc2ccco2)n1 ?
PERK inh: 1; Runt-SMMHC FRET: 8; Runt-CBFb FRET: -1; Hck-Nef inh: 0; eIF4E-4G inh: 2; RanGTP-Impb inh: -2

Results for CCn1cc(C(=O)NCCc2ccc(Cl)cc2)c(=O)c2cc(S(=O)(=O)N(C)C)ccc21 ?
RanGTP-Impb inh: 1

What do the screens show for `O=C(O)C(=O)/C(=C\c1ccccc1)c1ccc2ccccc2n1`?
PERK inh: 1; Runt-SMMHC FRET: 52*; Runt-CBFb FRET: 7; Hck-Nef inh: 18; eIF4E-4G inh: 6; RanGTP-Impb inh: 31*

What do the screens show for `O=C(CSc1ccsc1[N+](=O)[O-])Nc1cc(F)ccc1F`?
PERK inh: 0; Runt-SMMHC FRET: -2; Runt-CBFb FRET: 4; Hck-Nef inh: 32; eIF4E-4G inh: 50*; RanGTP-Impb inh: -4

Results for CCOC(=O)CSc1nc2cc(C(=O)OC)ccc2c(=O)n1CCN1CCOCC1 ?
PERK inh: 1; Runt-SMMHC FRET: -2; Runt-CBFb FRET: -4; Hck-Nef inh: 1; eIF4E-4G inh: 9; RanGTP-Impb inh: 1

How did COc1ccc(OCC(=O)Nc2ccc(NC(=O)c3cccs3)c(OC)c2)cc1 do in these assays?
PERK inh: 0; Runt-SMMHC FRET: 3; Runt-CBFb FRET: 1; Hck-Nef inh: 18; eIF4E-4G inh: 4; RanGTP-Impb inh: -3
